Drawing on ChEMBL document CHEMBL1148216, “New nardosinanes and 19-oxygenated ergosterols from the soft coral Nephthea armata collected in Taiwan” (J Nat Prod, 2004), this text covers IC50 for nine molecules.

Holding throughout (assay type): functional, cell-based
One experiment concerns P388. The experiment in a line: Cytotoxicity against mouse P388 cells. Summed up:
(§1)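 Cytotoxicity was run by a previously described procedure, with mithramycin as the positive control, and IC50 values were derived. P-388 cells were a gift from an academic laboratory, and the A549 and HT-29 cells were obtained from a culture collection.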

The next experiment has as its system A549. The experiment in a line: Cytotoxicity against human A549 cells. The essentials:
as §1

The test system of a further experiment is HT-29. Nature of the experiment: Cytotoxicity against human HT29 cells. Summed up: as §1

pIC50: −log10 of the molar value. A value given as a limit tells only on which side of the number the result lay.

As to `C[C@@H]1C(=O)O[C@H]2CCC3=CC(=O)C[C@H](C)[C@@]3(C)[C@H]21`, the negative-log IC50 (pIC50) with P388, with A549 and with HT-29 was less than 4.30 throughout.
Turning to `C[C@H]1[C@H]2[C@@H](CCC3=C[C@@H](O)C[C@H](C)[C@]32C)O[C@@H]1O` [ARMATIN A], the negative logarithm of the IC50 (pIC50) in the experiment with P388, in the experiment on A549 and in the experiment on HT-29 was less than 4.30 each time.
With `CO[C@@H]1O[C@H]2CCC3=C[C@@H](O)C[C@H](C)[C@@]3(C)[C@H]2[C@@H]1C` [ARMATIN D], the negative-log IC50 (pIC50) with P388, in the experiment on A549 and in the experiment with HT-29 was less than 4.30 in each case.
Consider `CO[C@H](C(=O)[C@@H](O)[C@@H](C)O)[C@@H]1Cc2cc3cc(O[C@H]4C[C@@H](O[C@@H]5C[C@@H](O)[C@H](O)[C@@H](C)O5)[C@H](O)[C@@H](C)O4)c(C)c(O)c3c(O)c2C(=O)[C@H]1O[C@H]1C[C@@H](O[C@@H]2C[C@@H](O)[C@@H](O[C@@H]3C[C@](C)(O)[C@H](O)[C@@H](C)O3)[C@@H](C)O2)[C@H](O)[C@@H](C)O1` [PLICAMYCIN], for which the pIC50 is 7.00 in the experiment with P388, 6.70 with A549 and 6.52 with HT-29.
With `CO[C@@H]1O[C@H]2CCC3=CC(=O)C[C@H](C)[C@@]3(C)[C@H]2[C@@H]1C` [ARMATIN E], the negative logarithm of the IC50 (pIC50) with P388, in the experiment with A549 and with HT-29 was less than 4.30 in each case.
`C=C(CC[C@@H](C)[C@H]1CC[C@H]2[C@@H]3C[C@@H](O)[C@@]4(O)C[C@@H](O)CC[C@]4(COC(C)=O)[C@H]3CC[C@]12C)C(C)C` [ARMATINOL B]: the pIC50 is 5.49 in the experiment with P388 and 5.51 with HT-29.
On to `C=C(CC[C@@H](C)[C@H]1CC[C@H]2[C@@H]3C[C@H]4O[C@]45C[C@@H](O)CC[C@]5(COC(C)=O)[C@H]3CC[C@]12C)C(C)C` [ARMATINOL A], for which the figures for the negative logarithm of the IC50 (pIC50) in the experiment on P388, in the experiment on A549 and in the experiment with HT-29 were 5.21, 5.12 and 5.19, respectively.
Regarding `C[C@@H]1C(=O)O[C@@H]2CCC3=C[C@@H](O)C[C@H](C)[C@@]3(C)[C@@H]12` [ARMATIN B], the negative-log IC50 (pIC50) in the experiment on P388, in the experiment with A549 and in the experiment on HT-29 was less than 4.30 throughout.
With `CO[C@H]1O[C@@H]2CCC3=C[C@@H](O)C[C@H](C)[C@@]3(C)[C@H]2[C@@H]1C` [ARMATIN C], the pIC50 with P388, in the experiment on A549 and in the experiment on HT-29 was less than 4.30 throughout.

One may read the pIC50 as the IC50 on a negative log10 scale, so that one unit is a factor of ten.
